Reference: ChEMBL document CHEMBL1141137, “Design and synthesis of tricyclic imidazo[4,5-b]pyridin-2-ones as corticotropin-releasing factor-1 antagonists” (J Med Chem, 2005)

What was measured:
[1] = biological target: T1, Corticotropin-releasing factor receptor 1 (Homo sapiens, UniProt P34998); assay: Binding affinity for corticotropin-releasing factor-1 expressed in […] cells; assay type: cell-based
T1 sequence (P34998 whole entry): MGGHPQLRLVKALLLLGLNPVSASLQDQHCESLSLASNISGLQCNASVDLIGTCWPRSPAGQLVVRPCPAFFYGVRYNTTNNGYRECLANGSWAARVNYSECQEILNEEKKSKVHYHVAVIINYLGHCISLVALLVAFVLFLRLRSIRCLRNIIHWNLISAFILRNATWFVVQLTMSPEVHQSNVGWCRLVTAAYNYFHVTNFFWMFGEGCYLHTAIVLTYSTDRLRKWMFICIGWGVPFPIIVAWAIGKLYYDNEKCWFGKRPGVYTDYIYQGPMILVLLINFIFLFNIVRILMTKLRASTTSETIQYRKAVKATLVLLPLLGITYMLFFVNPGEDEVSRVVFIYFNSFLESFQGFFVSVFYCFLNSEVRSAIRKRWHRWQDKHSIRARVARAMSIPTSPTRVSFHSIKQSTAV
Procedure, shortened: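 Cloned human CRF1 receptor expressed in […] cells. Radiolabeled sauvagine used as ligand. Ki derived from dose–response curves over 1 nM to 10 μM. Values are the mean of three or more independent determinations.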

[2] = biological target: T1, Corticotropin-releasing factor receptor 1; assay: Inhibition of CRF stimulated cAMP production in CHO cells expressing CRF1 receptor; assay type: functional, cell-based
[3] = Concentration maximum in brain of rat was determined after 1 hr upon oral administration; assay type: ADME, organism-based; set-up: route oral
Procedure, shortened: (§1)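 Male Sprague-Dawley rats given 10 mg/kg intravenously or orally. Plasma clearance, volume of distribution and terminal half-life taken from the iv arm. Plasma and brain Cmax taken after oral dosing. Oral bioavailability estimated. Brain exposure relative to plasma based on AUC (0–6 h).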

[4] = Concentration maximum in plasma of rat was determined after 1 h upon oral administration; assay type: ADME, organism-based; set-up: route oral; procedure, shortened: as §1
[5] = Plasma clearance in rat was determined upon i.v. administration; assay type: ADME, organism-based; conditions: iv; procedure, shortened: as §1
[6] = Oral bioavailability in Rat upon oral administration; assay type: ADME, organism-based; conditions: in vivo; procedure, shortened: as §1
[7] = Terminal half life in rat was determined upon intravenous administration; conditions: in vivo
[8] = Volume distribution in rat was determined upon intravenous administration; conditions: in vivo
[9] = Terminal half life in rat was determined upon oral administration; assay type: ADME, organism-based; conditions: in vivo

| Structure (SMILES) | Ki [1] [nM] | further results |
| --- | --- | --- |
| CCCC(CCC)N1CCn2nc(-c3ccc(Cl)cc3Cl)c3nc(C)cc1c32 | 4.5 | – |
| CCCC(CCC)N1CCn2c(=O)n(-c3ccc(C(F)(F)F)cc3)c3nc(C)cc1c32 | 17 | – |
| CCCC(CCC)N1CCn2c(=O)n(-c3ccc(Cl)cc3Cl)c3nc(C)cc1c32 | 5.1 | – |
| CCCC(CCC)N1CCn2c(=O)n(-c3ccc(C(=O)OC)cc3)c3nc(C)cc1c32 | 920 | – |
| CCCC(CCC)N1CCn2c(=O)n(-c3ccc(OC)cc3)c3nc(C)cc1c32 | 2 | IC50 [2]: 71 nM; Cmax [3]: 1180 ng/g; Cmax [4]: 356 ng/mL; clearance [5]: 53.4 mL/min/kg; bioavailability [6]: 30%; half-life [7]: 96 min; Vd [8]: 7.2 L/kg |
| CCC(CC)N1CCn2c(=O)n(-c3ccc(OC)cc3C)c3nc(C)cc1c32 | 20 | – |
| CCCC(CCC)N1CCn2c(=O)n(-c3ccc(C(C)C)cc3Br)c3nc(C)cc1c32 | 1.1 | – |
| CCCC(CCC)N1CCn2c(=O)n(-c3ccc(S(C)(=O)=O)cc3)c3nc(C)cc1c32 | 460 | – |
| CCCC(CCC)N1CCn2c(=O)n(-c3ccccc3OC)c3nc(C)cc1c32 | 44 | – |
| CCCC(CCC)N1CCn2c(=O)n(-c3cccc(OC)c3)c3nc(C)cc1c32 | 130 | – |
| CCC(CC)N1CCn2c(=O)n(-c3ccc(C(F)(F)F)cc3)c3nc(C)cc1c32 | 170 | – |
| CCC(CC)N1CCn2c(=O)n(-c3ccc(OC)cc3)c3nc(C)cc1c32 | 8 | – |
| CCCC(CCC)N1CCn2c(=O)n(-c3ccc(OC)nc3)c3nc(C)cc1c32 | 60 | – |
| CCCC(CCC)N1CCn2c(=O)n(-c3ccc(OCC)cc3)c3nc(C)cc1c32 | 140 | – |
| CCCC(CCC)N1CCn2c(=O)n(-c3ccc(Cl)cc3)c3nc(C)cc1c32 | 12 | – |
| CCCCN1CCn2c(=O)n(-c3ccc(OC)cc3)c3nc(C)cc1c32 | 8800 | – |
| COc1ccc(-n2c(=O)n3c4c(cc(C)nc42)N(C(C)C)CC3)cc1 | > 10000 | – |
| CCCC(CCC)N1CCn2c(=O)n(-c3ccc(Cl)cn3)c3nc(C)cc1c32 | 23 | – |
| CCC(CC)N1CCn2c(=O)n(-c3ccc(Cl)cc3)c3nc(C)cc1c32 | 58 | – |
| COCC(COC)Nc1nc(C)nc2c(-c3ccc(Cl)cc3Cl)c(C)nn12 | – | half-life [9]: 960 min; Vd [8]: 22 L/kg |
| CCCCN(CC)c1nc(C)nc2c1c(C)cn2-c1c(C)cc(C)cc1C [CP-154526] | – | T1/2 [9]: 51 h; Vd [8]: 105 L/kg |
